Measured values pooled from the literature.
Each line is one published result; the experiments were not run side by side.
Target: Cyclin-dependent kinase 2 homolog (CRK2, Plasmodium falciparum, UniProt P61075)

| SMILES | test | conditions | endpoint | result |
| --- | --- | --- | --- | --- |
| O=C(NCC1CCOCC1)c1n[nH]cc1NC(=O)c1c(F)cccc1F | binding, competition with immobilised ligand | 1 µM | remaining binding | 100% |
| Cc1nn(C)cc1-c1nc2c(N3CCN(Cc4ccc(Cl)cc4)CC3)c(Cl)cnc2[nH]1 | binding, competition with immobilised ligand | 1 µM | remaining binding | 100% |
| CN(C)c1nccc(-c2cnc3ncccn23)n1 | cell-free assay | 1 µM | remaining signal | 72% |
| COc1cnc(Nc2cccc(S(N)(=O)=O)c2)nc1N1CCN(c2ccccc2)C(=O)C1 | binding, competition with immobilised ligand | 1 µM | remaining binding | 100% |
| Cc1ccc(-c2cnc([C@@]3(O)CC[C@H](C(=O)O)C(C)(C)C3)s2)cc1Nc1cccc(C(F)(F)F)n1 | binding, competition with immobilised ligand | 1 µM | remaining binding | 33% |
| C=CC(=O)N1CCC(C(=O)NCC(=O)N2CCN(c3nc(-c4cnc(N)nc4C(F)F)nc(N4CCOCC4)n3)CC2)CC1 | binding, competition with immobilised ligand | 1 µM | remaining binding | 65% |
| N[C@@H]1CCN(c2nccc(-c3cnn4ncccc34)n2)C1 | binding | 1 µM | remaining binding | 84% |
| c1cncc(-c2cccc(Nc3nccc(NC4CCCCC4)n3)c2)c1 | binding, competition with immobilised ligand | 10 µM | remaining binding | 100% |
| C[C@@H](c1ccc(-n2cnc3c(N)ncnc32)cc1)N1CCc2nn(C)c(Cc3ccccc3)c2C1=O | binding, competition with immobilised ligand | 0.1 µM | remaining binding | 83% |
| Cc1cnn2ncc(-c3ccnc(N(C)C)n3)c2c1 | binding | 1 µM | remaining binding | 82% |
| FC(F)(F)Oc1cccc(-c2cnc3ccc(-c4ccncc4)nn23)c1 | cell-free assay, competition with immobilised ligand | 5 µM | remaining binding | 87% |
| O=C(Nc1c[nH]nc1C(=O)NC1CCNCC1)c1cc(F)cc(F)c1 | binding, competition with immobilised ligand | 1 µM | remaining binding | 89% |
| Nc1ncc2c(n1)-c1c([nH]c3ccc(C#CC4CC4)cc13)CCCC2 | binding, competition with immobilised ligand | 1 µM | remaining binding | 100% |
| CCN1CCN(Cc2ccc(C(=O)Nc3ccc(C)c(Oc4ccc5c(c4)CC(=O)N5)c3)cc2C(F)(F)F)CC1 | binding, competition with immobilised ligand | 1 µM | remaining binding | 100% |
| Cc1ccc(C(=O)Nc2ccc(CN3CCN(C)CC3)c(C(F)(F)F)c2)cc1C#Cc1cnc2cccnn12 | enzyme activity, inhibitor | 23.5 nM | remaining activity | 94% |
| CNC(=O)[C@@H]1CC[C@@H](n2c(-c3ccc4cnccc4c3)nc3ccc(C(=O)NCc4cccc(C(N)=O)c4)cc32)C1 | binding, competition with immobilised ligand | 1 µM | remaining binding | 99% |
| Nc1ncnc2occ(-c3ccc(NC(=O)Nc4cc(C(F)(F)F)ccc4F)cc3)c12 | cell-free assay, inhibitor | 20 µM | remaining signal | 60% |
